From ChEMBL document CHEMBL1926521, “Arylcyanoacrylamides as inhibitors of the Dengue and West Nile virus proteases” (Bioorg Med Chem, 2011)
Activity calls are given as the source filed them. The rule behind the calls is not given here.

How the values were obtained:
Dengue virus = test: Inhibition of Dengue virus NS2B-NS3 protease expressed in Escherichia coli BL21 lambda (DE3) using Abz-NleKRRS-3-(NO2)Y as substrate at 50 uM preincubated for 15 mins before substrate addition measured up to 15 mins by spectrofluorimetry
Method in brief: (§1)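 Single-concentration screen against His-tagged NS2B-NS3 protease (Ni²⁺-affinity purified from E. coli). Enzyme was 100 nM for Dengue or 150 nM for West Nile. Inhibitor at 50 µM was preincubated 15 min with enzyme, then internally quenched FRET substrate (final 50 µM) was added. Read at ex 320/em 405 nm for 15 min. Rate taken as RFU/s; % inhibition is the mean of triplicates.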

West Nile virus = test: Inhibition of West Nile virus NS2B-NS3 protease expressed in Escherichia coli BL21 lambda (DE3) using Abz-GLKRGG-3-(NO2)Y as substrate at 50 uM preincubated for 15 mins before substrate addition measured up to 15 mins by spectrofluorimetry; method in brief: as §1
Prothrombin = Prothrombin (Homo sapiens, UniProt P00734); test: Inhibition of human thrombin using Boc-VPR-AMC as substrate at 25 uM preincubated for 15 mins before substrate addition measured up to 10 mins by spectrofluorimetry

Compound | inhibition (Dengue virus) | inhibition (West Nile virus) | inhibition (Prothrombin)
CC(C)c1ccc(/C=C(\C#N)C(=O)NC2CC2)cc1 | 18.2% | 22.2% | 17.9%
N#Cc1n[nH]nc1-c1ccccc1 | inactive | 11.2% | inactive
COc1ccc(/C=C(\C#N)C(N)=O)cc1 | 19.7% | 23.4% | 16.7%
Cc1ccc(/C=C(\C#N)C(N)=O)cc1 | 32.2% | 22.8% | inactive
CN(C)c1ccc(/C=C(\C#N)C(N)=S)cc1 | inactive | inactive | 13.7%
N#C/C(=C\c1ccc(N2CCCCC2)cc1)C(N)=O | 14% | 24.2% | 20%
CC(C)/C(=C(/C#N)C(N)=O)c1ccccc1 | inactive | inactive | 16.7%
N#C/C(=C\c1cccc(C(=O)NC2CC2)c1)C(=O)NC1CC1 | 10.8% | 19.1% | 8%
N#C/C(=C\c1ccc(CO)cc1)C(N)=O | 22.1% | 21.7% | 8.7%
C/C(=C(\C#N)C(N)=O)c1ccc(O)cc1 | 13.2% | 22.7% | inactive
COc1cc(/C=C(\C#N)C(N)=O)ccc1OCc1ccccc1 | inactive | inactive | 16%
COc1ccc(/C=C(\C#N)C(N)=O)cc1OC | 19.2% | 22% | 20%
CN(C)c1ccc(C=C(C#N)C#N)cc1 | 8.7% | 8.8% | 16.3%
N#C/C(=C\c1ccc(C(=O)O)cc1)C(=O)NC1CC1 | 20% | 31% | 15.9%
N#C/C(=C\c1ccc(C(=O)N2CCCCC2)cc1)C(N)=O | 22.3% | 24% | inactive
N#C/C(=C\c1cccnc1)C(N)=O | inactive | inactive | inactive
N#C/C(C(N)=O)=C1\CCc2ccccc21 | 23.2% | 24.1% | 10.3%
CN1CCN(c2ccc(/C=C(\C#N)C(=O)NC3CC3)cc2)CC1 | 37.4% | 47.8% | 21.8%
N#C/C(=C\c1ccc(Br)cc1)C(=O)NC1CC1 | 10.9% | 22.6% | inactive
CN1CCN(C(=O)/C(C#N)=C/c2ccc(O)cc2)CC1 | 35.4% | 35.1% | 20.8%
COc1cc(/C=C(\C#N)C(N)=O)ccc1O | 43.2% | 42.9% | 17.4%
N#C/C(=C\c1ccc(C(=O)N2CCOCC2)cc1)C(=O)NC1CC1 | 22.9% | 23% | 9%
CN(C)c1ccc(/C=C/C=C(\C#N)C(=O)NC2CC2)cc1 | 10.3% | 17.1% | 16.2%
N#C/C(=C\c1c[nH]c2ccccc12)C(N)=O | 23.7% | 33.4% | 16.4%

Compound | inhibition (Dengue virus) | inhibition (West Nile virus) | inhibition (Prothrombin)
N#C/C(=C\c1sccc1Br)C(N)=O | 18.4% | 19.3% | 10.1%
CCC/C(=C(\C#N)C(N)=O)c1ccccc1 | 7.6% | 16% | 6.9%
N#C/C(=C\c1ccc(O)cc1)C(=O)NCC1CCCO1 (stereo not drawn) | 46.4% | 44.4% | 16.8%
COc1cc(/C=C(\C#N)C(N)=O)cc(OC)c1OC | 15.6% | 19.3% | 17.8%
CN(C)c1ccc(/C=C(\C#N)C(=O)N2CCOCC2)cc1 | 43.3% | 38.1% | 25.1%
CC(C)/C(=C(\C#N)C(N)=O)c1ccccc1 | inactive | 13.8% | 10.1%
CC(=C\c1ccccc1)/C=C(\C#N)C(N)=O | 30.2% | 34.6% | 20.5%
CC(=C\c1ccccc1)/C=C(\C#N)C(=O)NCC1CCCO1 (stereo not drawn) | 36.8% | 30.1% | 28.7%
C/C(=C(/C#N)C(N)=O)c1ccccc1 | inactive | 13.7% | 7.3%
N#C/C(=C\c1ccc(N2CCOCC2)cc1)C(N)=O | 28.2% | 35.3% | 19.2%
N#C/C(=C\c1cc(O)c(O)c([N+](=O)[O-])c1)C(N)=O | 24.3% | 28.2% | 22.5%
CCN(CC)C(=O)/C(C#N)=C/c1cc(O)c(O)c([N+](=O)[O-])c1 | 21% | 32.4% | 21.9%
COc1cc(/C=C(\C#N)C(N)=O)cc(I)c1O | 30.5% | 43.8% | 23%
N#C/C(=C\c1ccc(C(=O)O)cc1)C(N)=O | 17.1% | 23.8% | 13.2%
CC(C)c1ccc(/C=C(\C#N)C(N)=O)cc1 | 23% | 24.6% | 19.4%
N#CC(Cc1c[nH]c2ccccc12)C(N)=O (stereo not drawn) | inactive | inactive | inactive
N#C/C(=C\c1ccc(N2CCOCC2)s1)C(N)=O | 23.2% | 29.1% | 38.6%
CN(C)c1ccc(/C=C(\C#N)C(=O)NC2CC2)cc1 | 22.6% | 33.2% | 23.7%
CN(C)c1ccc(/C=C(\C#N)C(=O)O)cc1 | 38.7% | 46.5% | 13.3%
C/C(=C(/C#N)C(N)=O)c1ccc(O)cc1 | 16.8% | 21.9% | inactive
N#C/C(=C\c1ccncc1)C(N)=O | inactive | inactive | inactive
N#C/C(=C\c1ccc([N+](=O)[O-])cc1)C(N)=O | inactive | 10.5% | inactive
N#C/C(=C\c1ccc(O)cc1)C(=O)NCc1ccccn1 | 46.6% | 41.8% | 18.9%
C/C(=C\c1ccccc1)CC(C#N)C(N)=O (stereo not drawn) | inactive | inactive | inactive

Compound | inhibition (Dengue virus) | inhibition (West Nile virus) | inhibition (Prothrombin)
CN(C)c1ccc(/C=C(\C#N)C(N)=O)cc1 | 35.1% | 46% | 21.6%
N#C/C(=C\c1ccc(O)c(O)c1)C(N)=O | 34.9% | 28.8% | 18.4%
COc1cccc(/C=C(\C#N)C(N)=O)c1 | 16.3% | 12.3% | 9.6%
COc1ccc(/C=C(\C#N)C(=O)N[C@@H](CO)C(=O)NC2CC2)cc1 | 23% | 31.7% | 23.3%
N#C/C(=C\c1ccccc1)C(N)=O | 15% | 9.3% | 12.5%
CN(C)c1ccc(CC(C#N)C(N)=O)cc1 (stereo not drawn) | 7.1% | 16.2% | inactive
N#C/C(=C\c1ccc(O)cc1)C(=O)N1CCOCC1 | 32.2% | 49.9% | 18%
N#CC(Cc1ccc(N2CCOCC2)cc1)C(N)=O (stereo not drawn) | inactive | 7.9% | inactive
COc1cc(CC(C#N)C(N)=O)cc(OC)c1OC (stereo not drawn) | inactive | inactive | inactive
N#C/C(=C\c1cccc(C(=O)O)c1)C(=O)NC1CC1 | 20.2% | 20.1% | 11.9%
CCC/C(=C(/C#N)C(N)=O)c1ccccc1 | 6.7% | 15.3% | 11.1%
N#C/C(=C\c1ccc(O)cc1)C(=O)NC1CC1 | 44.7% | 57.3% | 18.8%
N#C/C(=C\c1ccc(Cl)cc1Cl)C(N)=O | 14.7% | 10.7% | 8.5%
CN1CCN(c2ccc(/C=C(\C#N)C(N)=O)cc2)CC1 | 32.3% | 40.9% | 22%
N#C/C(=C\c1ccc(Br)o1)C(=O)NC1CC1 | 15.6% | 23.9% | 26.9%
N#C/C(=C\c1ccc(F)cc1)C(N)=O | 22.5% | 16% | 7.9%
CN1CCN(c2c(F)c(F)c(/C=C(\C#N)C(N)=O)c(F)c2F)CC1 | 19.2% | 31.9% | 28.5%
C/C(=C(\C#N)C(N)=O)c1ccccc1 | 9% | 18.4% | 9.7%
N#C/C(=C\c1ccc(Br)s1)C(N)=O | 20.2% | 19.2% | 26.3%
N#C/C(=C\c1ccc(N2CCNCC2)cc1)C(N)=O | 28.6% | 45% | 26.1%
COC(=O)[C@H](CO)NC(=O)/C(C#N)=C/c1ccc(OC)cc1 | 20.3% | 21.1% | 21.4%
N#C/C(=C\c1ccc(N2CCCC2)cc1)C(N)=O | 24.3% | 24.6% | 17.7%
N#C/C(=C\c1ccc(Br)s1)C(=O)NC1CC1 | inactive | 10.5% | 17.9%
